In BindingDB's records for doi:10.1021/jm990600c (University of California, 2000):
Structures can show the parent of a compound that is named as a salt.

Assays:
[1] = target: T1, Gag-Pol polyprotein [489-587] (Human immunodeficiency virus 1, UniProt P04585); experiment: Inhibition of strand -transfer (ST) activity in the presence of Mn2+
T1 construct: 489-587
Procedure, shortened: (§1)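 Purified recombinant HIV-1 integrase with DNAs mimicking one viral cDNA end and a target DNA, Mn2+ as the divalent cofactor; compounds titrated in. Terminal cleavage (3'-processing) and strand-transfer products resolved and read by gel assay.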

[2] = target: T1, Gag-Pol polyprotein [489-587]; experiment: Inhibition of 3'-processing (TC) in the presence of Mn2+ in vitro; procedure, shortened: as §1
[3] = target: T1, Gag-Pol polyprotein [489-587]; experiment: Tested in vitro against strand -transfer (ST) activity in the presence of Mg2+ as the cationic cofactor
Procedure, shortened: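 Strand transfer by purified recombinant HIV-1 integrase with Mg2+ as cofactor, monitored in a microtiter plate format with viral-end and target DNAs; product detected through a digoxygenin label in the DNA; compounds titrated.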

| SMILES | IC50 [1] [µM] | IC50 [2] [µM] | IC50 [3] [µM] |
| --- | --- | --- | --- |
| CC1(C)CC2(CC(C)(C)c3cc(C=O)c(O)cc32)c2cc(O)c(C=O)cc21 [6,6'-dihydroxy-3,3,3',3'-tetramethyl-1,1'-spirobi[2,3-dihydro-1H-indene]-5,5'-dicarbaldehyde] | 6 | 35 | 16 |
| CC1(C)CC2(CC(C)(C)c3cc(N)c(O)cc32)c2cc(O)c(N)cc21 [3,3,3',3'-tetramethyl-1,1'-spirobi(indan)-5,5'-diamino-6,6'-diol Dihydrochloric salt] |  |  | 33 |
| CC1(C)CC2(CC(C)(C)c3ccc(O)c(NC(N)=O)c32)c2cc(O)c(NC(N)=O)cc21 (centres undefined) [3,3,3',3'-tetramethyl-1,1'-spirobi(indan)-6,6'-dihydroxy-5,7'-bisurea] | 350 | 420 |  |
| CC1(C)CC2(CC(C)(C)c3cc(Br)c(O)cc32)c2cc(O)c(Br)cc21 [5,5'-dibromo-3,3,3',3'-tetramethyl-1,1'-spirobi[2,3-dihydro-1H-indene]-6,6'-diol] | 10 | 11 |  |
| CC1(C)CC2(CC(C)(C)c3cc(S(=O)(=O)O)c(O)cc32)c2cc(O)c(S(=O)(=O)O)cc21 [6,6'-dihydroxy-3,3,3',3'-tetramethyl-1,1'-spirobi[2,3-dihydro-1H-indene]-5,5'-disulfonic acid] |  |  | 69 |
| CC1(C)CC2(CC(C)(C)c3cc([N+](=O)[O-])c(O)c([N+](=O)[O-])c32)c2cc(O)c([N+](=O)[O-])cc21 (centres undefined) [3,3,3',3'-tetramethyl-5,5',7'-trinitro-1,1'-spirobi[2,3-dihydro-1H-indene]-6,6'-diol] | 25 | 44 | 47 |
| CC1(C)CC2(CC(C)(C)c3ccc(O)c([N+](=O)[O-])c32)c2cc(O)c([N+](=O)[O-])cc21 (centres undefined) [3,3,3',3'-tetramethyl-5,7'-dinitro-1,1'-spirobi[2,3-dihydro-1H-indene]-6,6'-diol] | 53 | 47 | 100 |
| CC1(C)CC2(CC(C)(C)c3cc(O)c(O)cc32)c2cc(O)c(O)cc21 [HIV-1 Integrase Inhibitor] | 5 | 17 |  |
| CC1(C)CC2(CC(C)(C)c3ccc(O)cc32)c2cc(O)ccc21 [3,3,3',3'-tetramethyl-1,1'-spirobi[2,3-dihydro-1H-indene]-6,6'-diol] | 231 | 275 |  |
| CC1(C)CC2(CC(C)(C)c3c(Br)c(O)c(O)c(Br)c32)c2c(Br)c(O)c(O)c(Br)c21 [4,4',7,7'-tetrabromo-3,3,3',3'-tetramethyl-1,1'-spirobi[2,3-dihydro-1H-indene]-5,5',6,6'-tetraol] | 1.78 | 3.14 | 15 |
| CC1(C)CC2(CC(C)(C)c3c(Br)c(OS(=O)(=O)O)c(OS(=O)(=O)O)c(Br)c32)c2c(Br)c(OS(=O)(=O)O)c(OS(=O)(=O)O)c(Br)c21 [3,3,3',3'-tetramethyl-1,1'-spirobi(indan)-4,4',7,7'-tetrabromo-5,5',6,6'-tetrol tetrasulfate] | 0.35 | 1.4 | 4 |
| CC1(C)CC2(CC(C)(C)c3cc(I)c(O)cc32)c2cc(O)c(I)cc21 [5,5'-diiodo-3,3,3',3'-tetramethyl-1,1'-spirobi[2,3-dihydro-1H-indene]-6,6'-diol] | 3.12 | 6.28 |  |
| CC1(C)CC2(CC(C)(C)c3cc(OS(=O)(=O)O)c(OS(=O)(=O)O)cc32)c2cc(OS(=O)(=O)O)c(OS(=O)(=O)O)cc21 [3,3,3',3'-tetramethyl-1,1'-spirobi(indan)-5,5',6,6'-tetrol tetrasulfate] | 2 | 2.8 |  |
